From ChEMBL document CHEMBL3286263, “Bazedoxifene-scaffold-based mimetics of solomonsterols A and B as novel pregnane X receptor antagonists” (J Med Chem, 2014)
Calls of active or inactive are those of the source. The calls are words filed in the database; no cut-off is given here.

How the values were obtained:
[1] = target: T1, Nuclear receptor subfamily 1 group I member 2 (Homo sapiens, UniProt O75469); test: Antagonist activity at PXR in human HepG2 cells assessed as inhibition of rifaximin-induced CYP3A4 mRNA expression at 50 uM after 18 hrs by real time-PCR analysis; type: cell-based; settings: hepg2, 18 h
T1 sequence (O75469 whole entry): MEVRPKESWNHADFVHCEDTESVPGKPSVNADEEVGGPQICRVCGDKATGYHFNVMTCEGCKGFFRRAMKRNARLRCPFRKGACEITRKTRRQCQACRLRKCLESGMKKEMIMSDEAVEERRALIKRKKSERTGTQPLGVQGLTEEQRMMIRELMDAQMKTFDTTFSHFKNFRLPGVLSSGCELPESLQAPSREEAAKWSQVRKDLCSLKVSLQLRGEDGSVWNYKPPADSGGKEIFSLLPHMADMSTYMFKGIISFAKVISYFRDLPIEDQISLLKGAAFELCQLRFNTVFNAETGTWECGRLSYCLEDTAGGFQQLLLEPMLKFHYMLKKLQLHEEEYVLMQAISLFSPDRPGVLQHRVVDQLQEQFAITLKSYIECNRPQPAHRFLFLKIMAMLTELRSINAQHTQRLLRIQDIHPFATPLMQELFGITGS
In short: (§1)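 HepG2 seeded 5x10^5 cells/well, grown to about 70% confluence, serum-starved 24 h, then treated 18 h with rifaximin 10 µM alone or with compound at 50 µM. PXR and CYP3A4 mRNA by real-time PCR in triplicate (40 cycles), normalised to GAPDH, 2^-ΔΔCt relative to untreated cells; mean of two experiments.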

[2] = target: T1, Nuclear receptor subfamily 1 group I member 2; test: Agonist activity at human PXR transfected in human HepG2 cells co-transfected with pSG5-RXR/pCMV-beta-galactosidase/p(CYP3A4)-TK-Luc at 10 uM after 18 hrs by luciferase reporter gene assay; type: cell-based; settings: hepg2, 18 h
In short: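 HepG2 seeded 5x10^4 cells/well in MEM/10% FBS, transfected (Fugene HD) with pSG5hPXR, pSG5-RXR, pCMV-β-galactosidase and PXRE luciferase reporter. At 24 h post-transfection, treated 18 h with compounds at 10 µM; rifaximin and solomonsterol A (10 µM) as reference agonists. Lysate luciferase read, normalised to β-galactosidase activity.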

[3] = target: T1, Nuclear receptor subfamily 1 group I member 2; test: Antagonist activity at human PXR transfected in human HepG2 cells co-transfected with pSG5-RXR/pCMV-beta-galactosidase/p(CYP3A4)-TK-Luc assessed as inhibition of rifaximin-induced transactivation after 18 hrs by luciferase reporter gene assay; type: cell-based; settings: for inhibition (INH): human, hepg2, 18 h
In short: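 PXR/RXR/β-gal/PXRE-luciferase-transfected HepG2 cells, 24 h post-transfection, co-treated 18 h with 10 µM rifaximin and compound at 10, 25 and 50 µM. β-galactosidase-normalised luciferase signal used to fit concentration-response curves for IC50.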

[4] = target: T1, Nuclear receptor subfamily 1 group I member 2; test: Antagonist activity at human PXR transfected in human HepG2 cells co-transfected with pSG5-RXR/pCMV-beta-galactosidase/p(CYP3A4)-TK-Luc assessed as inhibition of rifaximin-induced transactivation at 50 uM after 18 hrs by luciferase reporter gene assay; type: cell-based; settings: hepg2, 18 h
In short: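 HepG2 transiently transfected with hPXR, RXR, β-galactosidase and PXRE-luciferase vectors; 24 h later exposed 18 h to rifaximin 10 µM plus compound at 50 µM. Luciferase in lysate measured and divided by β-galactosidase activity to correct for transfection efficiency.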

HepG2 [5] = test: Downregulation of PXR mRNA expression in rifaximin-treated human HepG2 cells at 50 uM after 18 hrs by real time-PCR analysis; type: functional, cell-based; in short: as §1
HepG2 [6] = test: Cytotoxicity against human HepG2 cells transfected with pSG5-PXR/pSG5-RXR/pCMV-beta-galactosidase/p(CYP3A4)-TK-Luc at 50 uM; type: ADME, cell-based; settings: hepg2, 50 µM
In short: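 Transfected HepG2 cells given rifaximin 10 µM plus compound at 50 µM for 18 h; cytotoxicity judged by morphological analysis.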

[7] = target: T1, Nuclear receptor subfamily 1 group I member 2; test: Antagonist activity at human PXR transfected in African green monkey CV1 cells assessed as inhibition of SR12813-induced transactivation after 24 hrs by luciferase reporter gene assay; type: cell-based, CV-1
[8] = target: T1, Nuclear receptor subfamily 1 group I member 2; test: Antagonist activity at PXR (unknown origin) transfected in human HepG2 cells assessed as inhibition of rifampicin-induced reporter gene transcription; type: cell-based

Compound | Activity [2] | inhibition (INH) [4] | further results
Cc1c(-c2ccc(O)c(O)c2)[nH]c2ccc(OCCCO)cc12 | Not Active | Active | inhibition (INH) [1]: Active; IC50 [3]: 14 µM; inhibition (INH) [3]: Dose-dependent effect; Activity (HepG2 [5]): Active
Cc1c(-c2ccc(O)cc2)[nH]c2ccc(OCCO)cc12 | Not Active | Active | 
COc1ccc2[nH]c(-c3ccc(OC)c(OC)c3)c(C)c2c1 |  | Active | Activity (HepG2 [6]): Non-toxic
Cc1c(-c2ccc(O)cc2)[nH]c2ccc(O)cc12 | Not Active | Active | 
Cc1c(-c2ccc(O)c(O)c2)[nH]c2ccc(O)cc12 | Not Active | Active | inhibition (INH) [1]: Active; IC50 [3]: 11 µM; inhibition (INH) [3]: Dose-dependent effect; Activity (HepG2 [5]): Active
COc1ccc2c(c1)c(C)c(-c1ccc(OC)c(OC)c1)n2C |  | Active | Activity (HepG2 [6]): Toxic
Cc1c(-c2ccc(OS(=O)(=O)[O-])c(OS(=O)(=O)[O-])c2)[nH]c2ccc(OS(=O)(=O)[O-])cc12.[Na+].[Na+].[Na+] | Not Active | Not Active | 
Cc1c(-c2ccc(OS(=O)(=O)[O-])cc2)[nH]c2ccc(OCCOS(=O)(=O)[O-])cc12.[Na+].[Na+] | Not Active | Not Active | 
O=c1oc2cc(O)ccc2c2oc3cc(O)ccc3c12 [COUMESTROL] |  |  | IC50 [7]: 12 µM
CO[C@H]1/C=C/O[C@@]2(C)Oc3c(C)c(O)c4c(O)c(c5c(nc6cc(C)ccn65)c4c3C2=O)NC(=O)/C(C)=C\C=C\[C@H](C)[C@H](O)[C@@H](C)[C@@H](O)[C@@H](C)[C@H](OC(C)=O)[C@@H]1C [RIFAXIMIN] | Active |  | 
Cc1c(-c2ccc(OS(=O)(=O)[O-])cc2)[nH]c2ccc(OCCCOS(=O)(=O)[O-])cc12.[Na+].[Na+] | Not Active | Not Active | 
Cc1c(-c2ccc(O)c(O)c2)[nH]c2ccc(OCCO)cc12 | Not Active | Active | 
Cc1c(-c2ccc(OS(=O)(=O)[O-])c(OS(=O)(=O)[O-])c2)[nH]c2ccc(OCCCOS(=O)(=O)[O-])cc12.[Na+].[Na+].[Na+] | Not Active | Not Active | 
Cc1c(-c2ccc(OS(=O)(=O)[O-])cc2)[nH]c2ccc(OS(=O)(=O)[O-])cc12.[Na+].[Na+] | Not Active | Not Active | 
CCCn1c(-c2ccc(O)c(O)c2)c(C)c2cc(O)ccc21 |  | Active | Activity (HepG2 [6]): Toxic
Cc1ccc(SC(=O)c2c(C)noc2-c2cc(C)on2)cc1 |  |  | IC50 [8]: 0.85 µM
Cc1c(-c2ccc(O)c(O)c2)n(Cc2ccccc2)c2ccc(O)cc12 |  | Active | Activity (HepG2 [6]): Toxic
Cc1c(-c2ccc(O)c(O)c2)n(C)c2ccc(O)cc12 |  | Active | Activity (HepG2 [6]): Toxic
Cc1c(-c2ccc(O)cc2)[nH]c2ccc(OCCCO)cc12 | Not Active | Active | 
C[C@H](CCCOS(=O)(=O)[O-])[C@H]1CC[C@H]2[C@@H]3CC[C@H]4C[C@H](OS(=O)(=O)[O-])[C@@H](OS(=O)(=O)[O-])C[C@]4(C)[C@H]3CC[C@]12C.[Na+].[Na+].[Na+] [SOLOMONSTEROL A] | Active |  | 
